Data on 25 compounds can be found in ChEMBL document CHEMBL3751740, “New MKLP-2 inhibitors in the paprotrain series: Design, synthesis and biological evaluations” (Bioorg Med Chem, 2016).

Active and inactive are the calls of the source. No cut-off for these calls is given here.

Assay [1] has as its system KB. Description: Growth inhibition of human KB cells at 1 uM after 72 hrs by MTS assay. The format is functional. Particulars: for inhibition of growth at 1 µM: read-out: GI. A digest of the protocol: (§1)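 KB cells were grown in DMEM with 25 mM glucose and 10% FCS at 37 °C, 5% CO2, and seeded at 500 cells/well. 24 h later, compound in DMSO (1% final) was added at 10 µM or 1 µM for 72 h; controls received DMSO alone. Runs were in duplicate. Viable cells were read with MTS at 490 nm.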

In assay [2] the test system is KB. Description: Growth inhibition of human KB cells at 10 uM after 72 hrs by MTS assay. Particulars: for inhibition of growth at 10 µM: read-out: GI. Format: functional. Put shortly: as §1
The species named for assay [3] is Ovis aries. Description: (§2) Inhibition of sheep brain tubulin polymerization by UV spectrophotometric analysis. Also noted: concentration or dose not given beside the values. A digest of the protocol: (§3)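 Tubulin purified from sheep brain by two assembly/disassembly cycles, about 2–3 mg/mL in 0.1 M MES, 0.5 mM MgCl2, 1 mM EGTA, 1 mM GTP, pH 6.6. Compound in DMSO added at 0 °C, then moved to a 37 °C thermostated cell. Assembly followed by turbidity at 350 nm for a few min.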

Assay [4] deals with T1, Kinesin-like protein KIF20A (Homo sapiens, UniProt O95235).
T1 sequence (O95235 whole entry): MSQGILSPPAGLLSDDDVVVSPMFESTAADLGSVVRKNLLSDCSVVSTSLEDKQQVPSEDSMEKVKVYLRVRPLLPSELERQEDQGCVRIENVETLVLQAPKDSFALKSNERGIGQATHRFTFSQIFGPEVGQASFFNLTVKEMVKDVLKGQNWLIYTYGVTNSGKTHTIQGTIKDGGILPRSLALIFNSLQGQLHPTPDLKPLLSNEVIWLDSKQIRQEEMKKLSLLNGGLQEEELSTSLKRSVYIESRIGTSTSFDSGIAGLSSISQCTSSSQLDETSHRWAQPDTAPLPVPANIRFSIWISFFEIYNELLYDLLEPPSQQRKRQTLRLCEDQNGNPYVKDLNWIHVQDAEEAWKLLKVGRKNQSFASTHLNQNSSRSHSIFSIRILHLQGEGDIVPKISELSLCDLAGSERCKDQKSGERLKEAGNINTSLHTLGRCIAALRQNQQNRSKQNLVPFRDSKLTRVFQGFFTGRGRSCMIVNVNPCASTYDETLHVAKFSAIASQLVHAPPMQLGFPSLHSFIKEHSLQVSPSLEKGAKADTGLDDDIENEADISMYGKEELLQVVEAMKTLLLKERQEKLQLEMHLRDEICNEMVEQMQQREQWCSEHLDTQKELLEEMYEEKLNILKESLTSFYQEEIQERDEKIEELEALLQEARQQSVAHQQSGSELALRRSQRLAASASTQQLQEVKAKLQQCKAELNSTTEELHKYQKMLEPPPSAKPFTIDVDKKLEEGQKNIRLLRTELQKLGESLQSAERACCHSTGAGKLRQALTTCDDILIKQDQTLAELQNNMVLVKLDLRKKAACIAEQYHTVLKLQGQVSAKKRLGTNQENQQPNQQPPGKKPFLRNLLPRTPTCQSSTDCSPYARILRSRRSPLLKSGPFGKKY
Description: Inhibition of microtubule-stimulated N-terminal MKLP-2 (56 to 505 residues) ATPase activity isolated from human hepatocellular carcinoma cells by pyruvate kinase/lactate dehydrogenase enzyme linked assay.

The species named for assay [5] is Ovis aries. Description: Induction of sheep brain microtubule disassembly by UV spectrophotometric analysis. Put shortly:
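Sheep brain tubulin, purified by two assembly/disassembly cycles and held in MES buffer with GTP at pH 6.6, was polymerized at 37 °C for 10 min. Compound was then added to the MTs at 0 °C and depolymerization was followed over the next few minutes by turbidity at 350 nm.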

Assay [6] has as its target T1, Kinesin-like protein KIF20A. Description: Inhibition of N-terminal MKLP2 (56 to 505 residues) ATPase basal activity isolated from human hepatocellular carcinoma cells by pyruvate kinase/lactate dehydrogenase enzyme linked assay.
The nature of assay [7]: as §2. Also noted: species or system Ovis aries. A digest of the protocol:
as §3

The species named for assay [8] is Ovis aries. Description: Inhibition of sheep brain microtubule disassembly by UV spectrophotometric analysis. The arrangement: concentration or dose not given beside the values.

Take `COc1cc(/C=C(\C#N)c2c[nH]c3ccccc23)cc(OC)c1OC`: the inhibition of growth at 1 µM in assay [1] was determined as 6%. Besides, in assay [2], the inhibition of growth at 10 µM was determined as 81%. In addition, the inhibition result in assay [3] was “inactive”. Further, the IC50 result in assay [4] and in assay [6] was “Not Active” each time. In addition, the result in assay [5] was inactive.

`COc1ccc2[nH]cc(/C(C#N)=C/C=C/c3cccnc3)c2c1`: in assay [2], the inhibition of growth at 10 µM was 10%. The same compound registered an inhibition in assay [3] (concentration not given here) of 11%. Further, the IC50 entry in assay [4] and in assay [6] was “Not Active” each time. Besides, the result in assay [5] was inactive.

For the compound `COc1cccc2c(/C(C#N)=C/c3cccnc3)c[nH]c12`, the “growth inhibition (GI)” value in assay [1] was “inactive”. For the same compound, in assay [2], the inhibition of growth at 10 µM came to 85%. For the same compound, the inhibition entry in assay [3] is “inactive”. For the same compound, the IC50 result in assay [4] and in assay [6] was “Not Active” throughout. Further, the outcome in assay [5] was inactive.

Regarding `COc1ccc2[nH]cc(C(C#N)c3cccnc3)c2c1` (configuration not stated), the inhibition of growth at 10 µM in assay [2] is 45%. Moreover, in assay [3], the inhibition entry was “inactive”. Further, the IC50 result in assay [4] and in assay [6] was “Not Active” each time. The outcome in assay [5] was inactive.

As to `COc1ccc(/C=C(\C#N)c2c[nH]c3ccccc23)cc1OC`, the inhibition of growth at 1 µM in assay [1] was 25%. For the same compound, the inhibition of growth at 10 µM in assay [2] stood at 99%. In assay [3] (concentration not given here), this compound came in with an inhibition of 62%. Further, the IC50 in assay [7] is 20 µM; in assay [4], “Not Active”; in assay [6], “Not Active”. Moreover, the result in assay [5] was inactive.

Take `COc1cc(/C=C(\C#N)c2c[nH]c3ccccc23)cc(OC)c1`: the inhibition of growth at 1 µM in assay [1] worked out at 31%. Besides, the inhibition of growth at 10 µM in assay [2] amounted to 96%. The inhibition in assay [3] (concentration not given here) worked out at 31%. Besides, the Activity in assay [8] came out at 11%.

On to `N#C/C(=C\c1cccnc1)c1c(-c2ccccc2)[nH]c2ccccc12`, for which the “growth inhibition (GI)” value in assay [1] was “inactive”. In addition, the inhibition of growth at 10 µM in assay [2] is 93%. Besides, the inhibition in assay [3] (concentration not given here) was determined as 33%. Further, the IC50 result in assay [4] and in assay [6] was “Not Active” each time. Moreover, the Activity in assay [8] worked out at 13%.

As to `COc1ccc2c(c1)c(/C(C#N)=C/c1cccnc1)cn2C(C)=O`, the inhibition of growth at 10 µM in assay [2] is 74%. In assay [3], the inhibition result is “inactive”. In addition, the IC50 result in assay [4] and in assay [6] was “Not Active” throughout. The outcome in assay [5] was inactive.

On to `COc1cccc(/C=C(\C#N)c2c[nH]c3ccccc23)c1OC`, for which the inhibition of growth at 1 µM in assay [1] was found to be 2%. Besides, in assay [2], the inhibition of growth at 10 µM came out at 100%. The inhibition entry in assay [3] was “inactive”. For the same compound, the IC50 result in assay [4] and in assay [6] was “Not Active” each time. For the same compound, in assay [5], the outcome was inactive.

In the case of `COc1cc(OC)c(OC)cc1/C=C(\C#N)c1c[nH]c2ccccc12`, the inhibition of growth at 1 µM in assay [1] came out at 40%. For the same compound, the inhibition of growth at 10 µM in assay [2] turned out to be 100%. In assay [3] (concentration not given here), this compound showed an inhibition of 32%. The IC50 entry in assay [4] and in assay [6] was “Not Active” each time. The result in assay [5] was inactive.

On to `N#C/C(=C\c1cccnc1)c1c[nH]c2ncccc12`, for which the inhibition of growth at 1 µM in assay [1] turned out to be 29%. In assay [2], the inhibition of growth at 10 µM was 100%. This compound showed an inhibition in assay [3] (concentration not given here) of 19%. Also, the outcome in assay [5] was inactive.

For `COc1cc(OC)c(/C=C(\C#N)c2c[nH]c3ccccc23)c(OC)c1`, the “growth inhibition (GI)” value in assay [1] was “inactive”. Moreover, in assay [2], the inhibition of growth at 10 µM is 83%. Further, the inhibition entry in assay [3] was “inactive”. Besides, the IC50 result in assay [4] and in assay [6] was “Not Active” each time. The compound further displayed an Activity in assay [8] of 13%.

For the compound `N#C/C(=C\c1c[nH]c2ccccc12)c1cccnc1`, in assay [2], the inhibition of growth at 10 µM was found to be 23%. For the same compound, in assay [3] (concentration not given here), the inhibition is 45%. Moreover, in assay [5], the outcome was inactive.

Consider `N#C/C(=C\c1ccc(Cl)cc1)c1c[nH]c2ccccc12`, for which the inhibition of growth at 10 µM in assay [2] was determined as 78%. In assay [3] (concentration not given here), the inhibition is 13%. Further, in assay [5], the outcome was inactive.

Consider `COc1ccc2[nH]cc(/C(=C/C#N)Cc3cccnc3)c2c1`, for which the “growth inhibition (GI)” value in assay [2] is “inactive”. This compound also yielded an inhibition in assay [3] (concentration not given here) of 33%. For the same compound, the IC50 entry in assay [4] and in assay [6] was “Not Active” in each case. Moreover, the outcome in assay [5] was inactive.

As to `N#CC(Cc1cccnc1)c1c[nH]c2ccccc12` (configuration not stated), in assay [2], the inhibition of growth at 10 µM was 5%. Moreover, the inhibition in assay [3] (concentration not given here) was 16%. Further, in assay [8], the Activity was found to be 21%.

Regarding `COc1cc(/C=C(\C#N)c2c[nH]c3ccccc23)cc(OC)c1O`, the inhibition of growth at 1 µM in assay [1] is 59%. Besides, the inhibition of growth at 10 µM in assay [2] amounted to 95%. The inhibition in assay [3] (concentration not given here) is 22%. In addition, the IC50 entry in assay [4] and in assay [6] was “Not Active” each time. The same compound displayed an Activity in assay [8] of 47%.

Consider `COc1ccc2[nH]c(C)c(/C(C#N)=C/c3cccnc3)c2c1`, for which the inhibition of growth at 10 µM in assay [2] is 69%. Further, the inhibition result in assay [3] is “inactive”. The result in assay [5] was inactive.

As for `N#C/C(=C\c1cccc(Cl)c1)c1c[nH]c2ccccc12`, the inhibition of growth at 1 µM in assay [1] turned out to be 19%. The inhibition of growth at 10 µM in assay [2] stood at 94%. Moreover, the inhibition entry in assay [3] was “inactive”. The outcome in assay [5] was inactive.

`CSc1ccc(/C=C(\C#N)c2c[nH]c3ccccc23)cc1`: the “growth inhibition (GI)” value in assay [1] is “inactive”. Further, the inhibition of growth at 10 µM in assay [2] worked out at 98%. In addition, in assay [3], the inhibition result was “inactive”. Besides, the IC50 result in assay [4] and in assay [6] was “Not Active” each time. The result in assay [5] was inactive.

For the compound `COc1cccc(/C=C(\C#N)c2c[nH]c3ccccc23)c1`, the “growth inhibition (GI)” value in assay [1] is “inactive”. For the same compound, in assay [2], the inhibition of growth at 10 µM is 89%. Further, in assay [3] (concentration not given here), the inhibition amounted to 37%. In addition, the IC50 entry in assay [4] and in assay [6] was “Not Active” in each case. Besides, the Activity in assay [8] stood at 38%.

For `N#C/C(=C\c1ccc(F)cc1)c1c[nH]c2ccccc12`, the “growth inhibition (GI)” value in assay [1] was “inactive”. In addition, in assay [2], the inhibition of growth at 10 µM came out at 84%. The compound also came in with an inhibition in assay [3] (concentration not given here) of 22%. Further, the result in assay [5] was inactive.

Turning to `N#C/C(=C\c1cccnc1)c1c(-c2ccsc2)[nH]c2ccccc12`, the inhibition of growth at 1 µM in assay [1] is 12%. The inhibition of growth at 10 µM in assay [2] is 99%. In assay [3] (concentration not given here), the inhibition is 70%. For the same compound, the results for the IC50 in assay [7], in assay [4] and in assay [6] were 9.2 µM, “Not Active” and “Not Active”, respectively. Besides, the outcome in assay [5] was inactive.

Take `N#C/C(=C\c1ccc(C(F)(F)F)cc1)c1c[nH]c2ccccc12`: the “growth inhibition (GI)” value in assay [1] was “inactive”. Moreover, the inhibition of growth at 10 µM in assay [2] turned out to be 87%. In assay [3] (concentration not given here), the inhibition turned out to be 57%. Besides, the IC50 entry in assay [4] and in assay [6] was “Not Active” throughout. In assay [5], the outcome was inactive.

With `COc1ccc2[nH]cc(C(=O)/C(C#N)=C/c3cccnc3)c2c1`, the inhibition of growth at 10 µM in assay [2] was 27%. In assay [3], the inhibition result is “inactive”. Moreover, the IC50 entry in assay [4] and in assay [6] was “Not Active” in each case. The same compound yielded an Activity in assay [8] of 14%.
